Ten compounds from paper PMC11843914 (RSC Advances, 2025) can be followed below.

Each structure is given as a SMILES string.

In general, IC50 refers to the concentration needed to halve the response being measured.

Assay type in all cases: cell-based
For one assay, the system named is PC3 (prostate cancer). The assay is described as follows: MTT cell viability assay, PC3. The conditions noted are these: Homo sapiens; for IC50: 48 h, read-out: IC50 values, PC3; for cytotoxicity at 100 µM: read-out: Cytotoxicity %, PC3. The essentials: (§1)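 MTT viability assay on human cell lines: MCF-7, HCT-116, PC3 and normal BJ-1. Test compounds were first screened at 100 μM. IC50 values came from a concentration series of 100 μM down to 12.5 μM.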
(In general: Formazan colour is commonly taken as a measure of viable cells.)

The next assay relates to MCF-7 (breast cancer). The assay is described as follows: MTT cell viability assay, MCF-7. The note with it: Homo sapiens; for IC50: MCF7, 48 h, read-out: IC50 values, MCF-7; for cytotoxicity at 100 µM: MCF7, read-out: Cytotoxicity %, MCF-7. The essentials:
as §1

The test system of another assay is HCT-116 (colon cancer). Put plainly: MTT cell viability assay, HCT-116. The conditions noted are these: Homo sapiens; for IC50: HCT-116, 48 h, read-out: IC50 values, HCT-116; for cytotoxicity at 100 µM: HCT-116, read-out: Cytotoxicity %, HCT-116. The essentials: as §1

`O=c1[nH]cc(F)c(=O)[nH]1` [5-FU, 5-fluorouracil, reference compound]: the IC50 in the assay with PC3 (prostate cancer) is above 200 µM; in the assay with MCF-7 (breast cancer) it was 78.4 ± 4.2 µM; in the assay with HCT-116 (colon cancer) it was 29.2 ± 1.7 µM.

Turning to `O=C(NN=Cc1ccc(O)cc1)c1nc2ccccc2s1` [6a, N′-(4-Hydroxybenzylidene)benzo[d]thiazole-2-carbohydrazide], the IC50 in the assay on HCT-116 (colon cancer) came out at 102 ± 2.1 µM.

On to `COc1ccc(C=NNC(=O)c2nc3ccccc3s2)cc1O` [6c, N'-(3-Hydroxy-4-methoxybenzylidene)benzo[d]thiazole-2-carbohydrazide], for which, in the assay with MCF-7 (breast cancer), the IC50 worked out at 80.9 ± 3.7 µM and the cytotoxicity at 100 µM was found to be 58.1%.

With `CS(=O)(=O)Oc1ccc(C=NNC(=O)c2nc3ccccc3s2)cc1` [6d, 4-((2-(Benzo[d]thiazole-2-carbonyl)hydrazono)methyl)phenyl methanesulfonate], the figures for the cytotoxicity at 100 µM with PC3 (prostate cancer), with MCF-7 (breast cancer) and with HCT-116 (colon cancer) were 66.5%, 62.5% and 66.7%, respectively.

On to `COc1cc(C=NNC(=O)c2nc3ccccc3s2)ccc1OS(C)(=O)=O` [6e, 4-((2-(Benzo[d]thiazole-2-carbonyl)hydrazono)methyl)-2-methoxyphenyl methanesulfonate], for which, in the assay on PC3 (prostate cancer), the IC50 is 90.6 ± 2.7 µM and the cytotoxicity at 100 µM stood at 60.8%. In the assay with HCT-116 (colon cancer), the IC50 was 81.4 ± 1.9 µM and the cytotoxicity at 100 µM is 61.1%.

On to `COc1ccc(C=NNC(=O)c2nc3ccccc3s2)cc1OS(C)(=O)=O` [6f, 5-((2-(Benzo[d]thiazole-2-carbonyl)hydrazono)methyl)-2-methoxyphenyl methanesulfonate], for which, in the assay with HCT-116 (colon cancer), the cytotoxicity at 100 µM was determined as 62.8%.

For `CCS(=O)(=O)Oc1ccc(C=NNC(=O)c2nc3ccccc3s2)cc1` [6g, 4-((2-(Benzo[d]thiazole-2-carbonyl)hydrazono)methyl)phenyl ethanesulfonate], the results for the cytotoxicity at 100 µM with PC3 (prostate cancer), with MCF-7 (breast cancer) and with HCT-116 (colon cancer) were 74.8%, 62.3% and 68.6%, respectively.

As to `CCS(=O)(=O)Oc1ccc(C=NNC(=O)c2nc3ccccc3s2)cc1OC` [6h, 4-((2-(Benzo[d]thiazole-2-carbonyl)hydrazono)methyl)-2-methoxyphenyl ethanesulfonate], the figures for the cytotoxicity at 100 µM in the assay on PC3 (prostate cancer) and in the assay with HCT-116 (colon cancer) were 63.4% and 55.2%, respectively.

Regarding `CCCS(=O)(=O)Oc1ccc(C=NNC(=O)c2nc3ccccc3s2)cc1` [6j, 4-((2-(Benzo[d]thiazole-2-carbonyl)hydrazono)methyl)phenyl propane-1-sulfonate], the cytotoxicity at 100 µM amounted to 62.3% with PC3 (prostate cancer) and 68.5% in the assay with HCT-116 (colon cancer).

Regarding `CCCS(=O)(=O)Oc1ccc(C=NNC(=O)c2nc3ccccc3s2)cc1OC` [6k, 4-((2-(Benzo[d]thiazole-2-carbonyl)hydrazono)methyl)-2-methoxyphenyl propane-1-sulfonate], the values for the cytotoxicity at 100 µM in the assay with PC3 (prostate cancer), in the assay on MCF-7 (breast cancer) and in the assay on HCT-116 (colon cancer) were 64.6%, 59.6% and 77.2%, respectively.
